{"source": "paper PMC2156157", "about": "(The Journal of Cell Biology, 1999)", "key": {"[1]": {"system": "GST-EBP50", "assay": "GST-EBP50 pull-down from 16HBE14o− lysate, Western blot", "assay_type": "binding, human", "settings": "10 μg GST-EBP50, 16HBE14o− lysate", "in_short": "(§1)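 Human bronchial epithelial 16HBE14o− cells lysed in RIPA with 250 µM orthovanadate and protease inhibitors, then cleared at 40,000 g. GST or GST fusion protein (10 µg) on glutathione agarose was incubated with lysate (100 µg or ~200 µg) in binding buffer + 0.1% Triton X-100 for 3 h at 4°C. Washes: TEE/1 M NaCl/1% Triton, then binding buffer. Bound protein detected by 10% SDS-PAGE and immunoblot; ≥3 repeats.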"}, "[2]": {"system": "GST-PDZ2", "assay": "GST-PDZ2 pull-down from 16HBE14o− lysate, Western blot", "assay_type": "binding, human", "settings": "10 μg GST-PDZ2, ∼200 μg 16HBE14o− lysate", "in_short": "(§2)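 GST fusion protein (10 μg) immobilized on glutathione agarose and incubated 3 h at 4°C with ~200 μg 16HBE14o− lysate. Lysate made in RIPA with 250 μM orthovanadate and protease inhibitors, cleared at 40,000 g, and diluted in binding buffer + 0.1% Triton X-100. Beads washed in TEE/1 M NaCl/1% Triton, then in binding buffer/1% Triton. Eluates run on SDS-PAGE and Western blotted; each assay run at least three times.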"}, "[3]": {"system": "GST-PDZ1", "assay": "GST-PDZ1 pull-down from 16HBE14o− lysate, Western blot", "assay_type": "binding, human", "settings": "10 μg GST-PDZ1, ∼200 μg 16HBE14o− lysate", "in_short": "as §2"}, "[4]": {"system": "GST", "assay": "GST control pull-down from 16HBE14o− lysate, Western blot", "assay_type": "binding", "settings": "10 μg GST", "in_short": "as §1"}, "[5]": {"system": "GST-EBP50", "assay": "blot overlay, GST-EBP50", "assay_type": "binding, human", "settings": "blot overlay assays (not shown)"}, "[6]": {"system": "GST-PDZ2 (PDZ2 of EBP50)", "assay": "GST-PDZ2 affinity resin binding of radiolabeled protein", "parameters": "species or system human", "in_short": "(§3)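 GST or GST-EBP50, PDZ1 or PDZ2 fusion (10 µg) was immobilised on glutathione agarose. Binding ran in binding buffer + 0.1% Triton X-100 for 3 h at 4°C. Resin washed three times in TEE/1 M NaCl/1% Triton, then three times in binding buffer/1% Triton. Eluate acetone-precipitated; SDS-PAGE and phosphorimaging; ≥3 repeats.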"}, "[7]": {"system": "GST-EBP50", "assay": "GST-EBP50 affinity resin binding of radiolabeled proteins", "parameters": "species or system human", "settings": "in vitro, conclusion from competition and resin binding", "in_short": "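GST-EBP50 (10 µg) on glutathione agarose was preincubated for 2 h with or without biotinylated C-terminal peptides. Peptides were given at 400 nM, or at increasing concentrations of YAP65 wild-type peptide. Incubation lasted 3 h at 4°C, followed by high-salt (1 M NaCl) and detergent washes. Bound and unbound fractions read by SDS-PAGE and phosphorimaging.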"}, "[8]": {"system": "GST-PDZ1 (PDZ1 of EBP50)", "assay": "GST-PDZ1 affinity resin binding of radiolabeled protein", "parameters": "species or system human", "settings": "10 μg; radiolabeled full-length YAP65; 1 M NaCl washes", "in_short": "as §3"}, "[9]": {"system": "GST", "assay": "GST control resin binding of radiolabeled protein", "settings": "10 μg; radiolabeled full-length YAP65; 1 M NaCl washes", "in_short": "as §3"}, "[10]": {"system": "apical membrane of airway epithelial cells", "assay_type": "cell-based, human", "settings": "16HBE14o− cells on transwell filters 7–10 d after confluence, confocal", "in_short": "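Samples were 16HBE14o− filters (7–10 d post-confluence) or primary nasal cultures (air-liquid interface, 40–50 d). Fixation was 4% paraformaldehyde, 5–20 min, room temperature. Blocking used milk/BSA/Triton (16HBE14o−) or 10–20% goat serum (primary). Primary antisera ran 4–12 h: ezrin 1:300, ZO-1 1:200, EBP50 1:500 or 1:200, YAP65 1:300 or 1:200. Primary cultures also got 70 nM FITC-phalloidin. Texas red/FITC secondaries, XZ confocal imaging.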"}, "[11]": {"system": "SH3 domain of c-Src and c-Yes", "settings": "biochemical assays; ref Sudol 1994; cited from earlier work"}, "[12]": {"system": "c-Yes", "assay_type": "cell-based, human", "settings": "16HBE14o− on transwell filters, mouse anti–c-Yes (1:100), XZ confocal", "in_short": "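16HBE14o− clones stably expressing GFP-YAP65 chimeras were selected with G418 and screened by fluorescence and anti-GFP blot. Cells were grown to confluence on transwell filters and fixed in 4% paraformaldehyde. After blocking (milk/BSA/0.1% Triton X-100, 3 h), they were stained with mouse anti-c-Yes (1:100) and fluorescent secondary antiserum, then scanned in XZ by confocal microscopy. At least two independent clones per line were analysed.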"}}, "note": "Ends that are not written are not given here. * marks the point of attachment. Biotin = O=C1N[C@H]2[C@H](CS[C@H]2CCCCC(=O)*)N1", "data": [{"substance": "c-Yes: nonreceptor tyrosine kinase of the Src family", "values": [{"measurement": "association with GST-EBP50 from lysate", "setting": "[1]", "result": "easily visualized in the bound fraction of GST-EBP50 and GST-PDZ2 affinity resins"}, {"measurement": "association with GST-PDZ2 from lysate", "setting": "[2]", "result": "easily visualized in the bound fraction of GST-EBP50 and GST-PDZ2 affinity resins"}, {"measurement": "association with GST-PDZ1 from lysate", "setting": "[3]", "result": "no c-Yes was found to associate with GST or with GST-PDZ1"}, {"measurement": "association with GST from lysate", "setting": "[4]", "result": "no c-Yes was found to associate with GST or with GST-PDZ1"}]}, {"substance": "YAPwt: the COOH-terminal 10 amino acids of YAP65 (Biotin-SGSGLDKESFLTWL)", "values": [{"measurement": "binding to GST-EBP50 in blot overlay", "setting": "[5]", "result": "bound GST-EBP50"}, {"measurement": "preferential binding to PDZ2 versus PDZ1", "setting": "[6]; GST fusion proteins of PDZ1 and PDZ2, pull-down (Fig. 5 C), discussion statement", "result": "preferential binding of YAP65 to PDZ2"}]}, {"substance": "YAP65: Yes-associated protein 65; full-length human, in vitro translated, or endogenous", "values": [{"measurement": "affinity for EBP50", "setting": "[7]", "result": "appear to bind EBP50 with high affinity"}, {"measurement": "association with GST-PDZ2", "setting": "[6]; 10 μg, radiolabeled full-length YAP65, 1 M NaCl washes", "result": "associated with GST-EBP50 and GST-PDZ2 of EBP50"}, {"measurement": "association with GST-PDZ1", "setting": "[8]", "result": "not with GST or GST-PDZ1"}, {"measurement": "association with GST", "setting": "[9]", "result": "not with GST or GST-PDZ1"}, {"measurement": "association with GST-EBP50 from lysate", "setting": "[1]", "result": "bound to the GST-EBP50 beads"}, {"measurement": "association with GST from lysate", "setting": "[4]", "result": "not to GST beads"}, {"measurement": "localization of endogenous protein", "setting": "[10]", "result": "preferentially accumulated at the apical membrane"}, {"measurement": "binding to SH3 domain of c-Src and c-Yes", "setting": "[11]", "result": "bind the SH3 domain of c-Src and c-Yes, although the affinity for c-Yes was greater"}]}, {"substance": "GFP-YAP65/−4: GFP fused with YAP65 lacking the last four amino acids", "values": [{"measurement": "c-Yes distribution in cells stably overexpressing the chimera", "setting": "[12]", "result": "a significant amount of c-Yes was redistributed to the lateral cell borders"}]}]}
